Screens as filed in PubChem BioAssay.
Most compounds without a hit are left out; they make up all but 2.9% or so of the library.
PfM18AAP inh: PfM18AAP inhibitors, malaria aminopeptidase, primary screen, biochemical, QFRET, recombinant enzyme; M18 aspartyl aminopeptidase (Plasmodium falciparum 3D7); H-Glu-NHMec fluorogenic cleavage; inhibition, % at 7.35 µM; 290,000 compounds, 1.2% hits;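 active = inhibition above the campaign mean inhibition over all tested compounds plus 3 SD, cut at about 28% in these data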
EBNA-1 inhibitor: EBNA-1 DNA-binding inhibitors, primary screen, biochemical, fluorescence polarization. inhibition, % at 14.8 µM. 300,000 compounds, 0.34% hits; in the data active = inhibition above about 28%
UBC13 inh: UBC13 polyubiquitin chain formation inhibitors, primary screen, biochemical, TR-FRET, uHTS; inhibition, % at 20 µM; AID 485273, 2010; Ubiquitin-conjugating enzyme E2 N (Homo sapiens), P61088; 330,000 compounds, 0.47% hits; in the data active = inhibition above about 45%, passing the limit was not always enough
Target sequence (P61088 whole entry, looked up): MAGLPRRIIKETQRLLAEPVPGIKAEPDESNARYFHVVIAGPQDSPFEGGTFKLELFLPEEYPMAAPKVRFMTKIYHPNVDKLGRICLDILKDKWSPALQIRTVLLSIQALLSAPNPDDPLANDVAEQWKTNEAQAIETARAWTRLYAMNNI
PfGluPho inh: PfG6PD enzyme inhibitors, primary screen, biochemical, fluorescence intensity, uHTS; glucose-6-phosphate dehydrogenase-6-phosphogluconolactonase (Plasmodium falciparum 3D7); PfGluPho enzyme, NADPH resazurin-diaphorase fluorescence; inhibition, % at 20 µM; 350,000 compounds, 0.78% hits; AID 504690, 2011;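 active = inhibition reaching at least a set limit at 20 µM in the primary screen, cut at about 59% in these data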
ZTA counter: ZTA (EBV) inhibition in EBNA-1 counter-screen; P03206; 320,000 compounds, 0.15% hits; inhibition, % at 11 µM; ZTA-DNA binding, fluorescence polarization; in the data active = inhibition above about 33%
Target sequence (P03206 whole entry, looked up): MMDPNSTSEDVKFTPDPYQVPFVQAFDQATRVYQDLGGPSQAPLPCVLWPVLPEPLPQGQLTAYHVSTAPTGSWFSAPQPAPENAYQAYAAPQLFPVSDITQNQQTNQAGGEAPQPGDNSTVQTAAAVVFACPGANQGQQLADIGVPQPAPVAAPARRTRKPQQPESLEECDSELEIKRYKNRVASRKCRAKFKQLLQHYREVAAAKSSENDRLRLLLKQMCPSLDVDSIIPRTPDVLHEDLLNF
Apaf1 inhib: inhibitors of human Apaf-1 apoptosome, primary screen, biochemical, DEVD-Rh110 fluorescence, uHTS | Apoptotic protease-activating factor 1 (Homo sapiens), O14727 | reconstituted apoptosome caspase-3 activity | inhibition, % at 20 µM | 330,000 compounds, 0.71% hits; active = inhibition of at least 40% at 20 µM
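Material: biochemical Apaf-1 apoptosome reconstitution. Medium: Hepes buffer, pH 7.5. Also added: cytochrome c activation, bis-DEVD rhodamine 110 substrate. Timing: 30 min compound preincubation, 50 min activation, room temperature. Measured by: rhodamine 110 fluorescence at Ex 480/Em 540 nm.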
EBNA-1 inh conf: EBNA-1 DNA-binding inhibitors, retest, confirmation, biochemical, fluorescence polarization, triplicate. shares compounds with EBNA-1 inhibitor. Recombinant EBNA-1 DBD, Cy5-DNA fluorescence polarization. inhibition, % at 14.8 µM. 830 compounds, 35% hits. AID 2292, 2010;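 active = mean inhibition across replicates above a set limit taken from the earlier primary screen, cut at about 28% in these data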
ZTA counter trip: EBV Zta DNA binding inhibitors, counter-screen for EBNA-1 inhibitor project, biochemical, fluorescence polarization, triplicate. shares compounds with EBNA-1 inhibitor. AID 2328, 2010. Zta-ZRE DNA binding, Cy5 fluorescence polarization. inhibition, % at 11.1 µM. 830 tested, under 10 active;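 active = mean inhibition over triplicates above a set limit taken from the primary EBNA-1 screen, cut at about 37% in these data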;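 also: purified full length Zta protein with Cy5 labeled ZRE DNA probe; inhibitors lower polarization by freeing the labeled DNA probe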
Numbers stand for hits; . = inactive; / = no result given.

SMILES	PfM18AAP inh	EBNA-1 inhibitor	UBC13 inh	PfGluPho inh	ZTA counter	Apaf1 inhib	EBNA-1 inh conf	ZTA counter trip
COc1ccc2[nH]c3nc(SCc4nnc(-c5ccc(C)cc5)o4)nnc3c2c1	.	54.6	.	.	.	.	39.7	.
CCN(CCNC(=O)C1CCC(=O)N1Cc1ccc(C)cc1)c1ccccc1 (stereo unspecified)	.	.	.	.	.	.	/	/
Cc1ccc(S(=O)(=O)Cc2ccc(C(=O)NC3CCCCCC3)o2)cc1	.	.	.	.	.	.	/	/
CNc1nc(-c2ccccc2)cc(C)c1S(C)(=O)=O	.	.	.	.	.	.	/	/
COc1ccc(-c2c(C#N)c(N)nc3c2CCCCCC3)cc1OC	.	.	.	.	.	.	/	/
O=C(CSc1ccccc1)NCc1ccccn1	.	.	.	.	.	.	/	/
CCn1c(=O)c(C(=O)NCc2ccc(OC)c(OC)c2)c(O)c2ccccc21	.	30.4	.	.	.	.	.	.
Cc1ccccc1NC(=S)N=Nc1c(O)n(C)c2ccc(S(=O)(=O)N3CCOCC3)cc12	.	42	.	.	.	.	.	.
Cc1[nH][nH]c(=O)c1C(c1ccc(-c2ccccc2C(=O)O)o1)c1c(C)[nH][nH]c1=O	.	.	/	.	.	/	/	/
O=C(CCc1nc2sc3c(c2c(=O)[nH]1)CCCC3)Nc1ccccc1Cl	/	39	.	.	.	.	.	.
Cc1ccc2c(c1)nnn2C1CCN(S(=O)(=O)c2ccc(C(=O)NC3CCCC3)cc2)CC1	.	35	.	.	.	.	36	.
COc1ccc(NC(=O)c2ccc(OC(=S)N(C)c3ccc(OC)cc3)cc2)cc1	.	34.0	.	.	.	.	.	.
CN(Cc1ccccc1Cl)C(=O)CCNC(=O)c1ccco1	/	/	.	.	/	.	/	/
CCOC(=O)N1CCc2c(sc(NC(=O)C3COc4ccccc4O3)c2C(N)=O)C1 (stereo unspecified)	.	29.4	.	.	.	.	56.2	.
Cc1cc(=O)oc2c3c(cc(OCC(=O)N4CCC[C@H]4C(=O)O)c12)OC(C)(C)CC3	.	174	.	.	.	.	.	.
COc1ccc2nc(NC(=O)CC3Oc4ccccc4NC3=O)sc2c1 (stereo unspecified)	.	56	.	.	.	.	.	.
Cc1ccc(NC(=O)NCc2ccc3c(c2)OCO3)cc1C	.	30	.	.	.	.	.	.
O=S1(=O)N=C(N(CCO)/N=C/c2ccc(Br)cc2)c2ccccc21	.	31.6	.	.	.	.	.	.
CCOc1ccc(N(CC(=O)N/N=C(\C)c2cccc(NC(C)=O)c2)S(=O)(=O)c2ccccc2)cc1	.	53	.	.	.	.	.	.
COc1ccc2oc(C(=O)Nc3nccs3)c(C)c2c1	/	29	.	/	.	.	55	.
COc1cc(NC(=O)Cn2nc(Cc3cccnc3)c3ccccc3c2=O)cc(OC)c1OC	.	.	.	.	.	.	/	/
O=C(Nc1nc(=S)ss1)c1ccc(Cl)cc1Cl	.	.	/	.	.	/	/	/
CC(=O)NC(=S)Nc1ccc(NC(=S)NC(=O)/C=C/c2ccco2)cc1	.	43	.	.	.	.	32	.
COc1cc2[nH]c(=O)n(Cc3ccccc3Cl)c(=O)c2cc1OC	.	39.4	.	.	.	.	.	.
CCc1cc(C(=O)N(C)CC(=O)N(CC(C)C)c2c(N)n(CC(C)C)c(=O)[nH]c2=O)sc1C	.	.	.	.	.	.	/	/
SMILES	PfM18AAP inh	EBNA-1 inhibitor	UBC13 inh	PfGluPho inh	ZTA counter	Apaf1 inhib	EBNA-1 inh conf	ZTA counter trip
COc1ccc(CNC(=S)N2CCN(S(=O)(=O)c3cccc(F)c3)CC2)cc1	.	39.8	.	.	.	.	73.4	.
COc1ccc(C(=O)Nc2ccc(C3(C#N)CCCC3)cc2)cc1	.	55.8	.	.	.	.	.	.
Cc1cccc(NC(=O)CSc2ccc(-c3cccs3)nn2)c1C	.	29	.	.	.	.	.	.
Cn1c(=O)c(C(=O)CSc2nnc(Nc3ccccc3)s2)c(N)n(Cc2ccccc2)c1=O	.	35	.	.	.	.	.	.
COc1ccccc1NC(=O)CCc1nc2ccccc2s1	.	.	.	.	.	.	/	/
COc1cc(C(=O)Nc2cccc(-c3nc4cc(C)ccc4o3)c2C)cc(OC)c1OC	.	37.3	.	.	.	.	.	.
CC(=O)Nc1ccc(S(=O)(=O)Nc2c(NC3CCCCC3)c3ccccc3oc2=O)cc1	.	32	.	.	.	.	.	.
Cc1ccc(C2CC(c3cccs3)=NN2C(=O)CSc2nc(=O)n3cc(C)ccc3n2)cc1 (stereo unspecified)	/	42	.	.	.	.	.	.
O=C(OCc1ccccc1)N1CCC2CC1c1cc(-c3ccc4c(c3)OCO4)ccc12 (stereo unspecified)	/	/	/	.	/	/	/	/
O=C(Nc1ccno1)Nc1ccc(Cl)cc1Cl	.	.	.	.	.	.	/	/
Cc1sc2c(c1C)C(=O)/C(=C\Nc1ccccn1)S(=O)(=O)N2C	.	.	.	.	.	.	/	/
COc1ccc(C(=O)NCCN2CCCC2)cc1	.	.	.	.	.	.	/	/
O=C(O)c1cnnc2ccccc12	/	/	/	.	/	/	/	/
COc1ccc(CNC(=O)C(C)OC(=O)CO/N=C(\C)c2ccc3c(c2)OCO3)cc1 (stereo unspecified)	/	.	.	.	.	.	/	/
CCCN(CCC)CC(C)(C)NS(=O)(=O)c1ccc(Cl)cc1	.	.	.	.	.	.	/	/
CNc1nc(NCc2ccccc2)c2ccccc2n1	.	.	.	.	.	.	/	/
O=C1c2ccccc2C(=O)c2c1cccc2N1CCCC1	.	.	/	.	.	/	/	/
COC(=O)c1ccc(COc2ccccc2/C=N/NS(=O)(=O)c2ccc(C)cc2)cc1	.	67	.	.	.	.	29	.
CC(C)(C)c1ccc(/C=C/C(=O)Nc2nncs2)cc1	.	.	.	.	.	.	/	/
Cc1cccc(C(=O)N/N=C/c2ccc(OC3CSC3)cc2)c1	.	35	.	.	.	.	.	.
